Data reported in article PMC4025951 (Neurochemical research, 2013).
Several values for one entry are separate records, joined by “and”; a condition that tells them apart may be missing. Equal entries are not always repeated. Where two headings read alike, the source gives them in different places.

How the values were obtained:
VGLUT [1] = assay: Vesicular glutamate uptake into synaptic vesicles; assay type: biochemical, rat
[2] = molecular target: T1, vesicular GABA transporter (Bos taurus, UniProt G3N354); assay: Vesicular GABA uptake into synaptic vesicles; assay type: biochemical, bovine; conditions: concentrations up to 50 μM
T1 sequence (G3N354 1-526): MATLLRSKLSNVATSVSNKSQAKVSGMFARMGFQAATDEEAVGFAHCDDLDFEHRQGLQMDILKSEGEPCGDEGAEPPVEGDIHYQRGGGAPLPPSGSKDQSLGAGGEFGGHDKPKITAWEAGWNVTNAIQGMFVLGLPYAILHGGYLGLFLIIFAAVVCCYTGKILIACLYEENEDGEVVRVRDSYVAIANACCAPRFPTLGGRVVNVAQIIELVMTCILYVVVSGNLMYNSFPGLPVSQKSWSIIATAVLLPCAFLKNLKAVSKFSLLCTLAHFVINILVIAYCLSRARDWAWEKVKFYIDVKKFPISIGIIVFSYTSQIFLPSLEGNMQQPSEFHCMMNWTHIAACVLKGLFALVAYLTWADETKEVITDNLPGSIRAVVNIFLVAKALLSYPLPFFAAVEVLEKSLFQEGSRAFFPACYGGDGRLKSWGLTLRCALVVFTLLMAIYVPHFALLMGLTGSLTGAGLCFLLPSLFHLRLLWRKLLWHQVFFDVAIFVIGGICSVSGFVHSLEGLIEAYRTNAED
Outline: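 Crude calf cerebral cortex synaptic vesicles in 20 mM K-Hepes pH 7.4, 4 mM MgSO4, 4 mM KCl, 0.25 M sucrose. Pre-incubated 10 min at 30 °C with varied test compound concentrations. Then 2 mM ATP plus 50 μM [3H]GABA for 10 min. Filtered and washed with 0.15 M KCl.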

VGLUT [3] = assay: Kinetics of vesicular glutamate uptake with Brilliant Yellow; assay type: biochemical, rat; conditions: competitive with glutamate; 0, 40, 60 and 80 nM Brilliant Yellow; n=3
[4] = system: plasma membrane glutamate transporter; assay: Na+-dependent synaptosomal glutamate uptake; assay type: biochemical, rat; conditions: for Glutamate uptake / %Control: 50 μM test agent; for Glutamate uptake: Na+-dependent [3H]glutamate uptake into synaptosomes; for %Control: synaptosomal glutamate uptake
Outline: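 Rat cerebrum synaptosomes (100 μg protein) were incubated 10 min at 37 °C in Krebs solution with 1 μM [3H]glutamate (5 Ci/mmol), ± 50 μM test agent. Na+-dependent uptake was NaCl minus choline chloride values, in dpm and % of control.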

VGLUT [5] = conditions: ref [25], cited from earlier work
[6] = Table 3, Brilliant Yellow analogs, vesicular glutamate uptake
[7] = Table 1, rat brain synaptic vesicles, 50 μM [3H]glutamate ± ATP, 10-min incubation

Compound	IC50 (VGLUT [1]; [6]) [nM]	IC50 (VGLUT [1]; [7]) [nM]	further results
CC(=O)Nc1ccc(C=Cc2ccc(NC(C)=O)cc2S(=O)(=O)O)c(S(=O)(=O)O)c1 [4,4-Diacetamidostilbene-2,2’-disulfonate, 4,4’-diacetamidostilbene-2,2’-disulfonate]	> 50000		
Nc1ccc(C=Cc2ccc(N)cc2S(=O)(=O)O)c(S(=O)(=O)O)c1 [4,4-Diaminostilbene-2,2’-disulfonate, 4,4’-diaminostilbene-2,2’-disulfonate]	> 50000		
O=[N+]([O-])c1ccc(C=Cc2ccc([N+](=O)[O-])cc2S(=O)(=O)O)c(S(=O)(=O)O)c1 [4,4’-Dinitrostilbene-2,2’-disulfonate, 4,4’-dinitrostilbene-2,2’-disulfonate]	1690 ± 110		
O=C(Nc1ccc(C=Cc2ccc(NC(=O)c3ccccc3)cc2S(=O)(=O)O)c(S(=O)(=O)O)c1)c1ccccc1 [4,4’-dibenzamidostilbene-2,2’-disulfonate]	2000		
O=S(=O)(O)c1cc(NS(=O)(=O)c2ccccc2)ccc1C=Cc1ccc(NS(=O)(=O)c2ccccc2)cc1S(=O)(=O)O [4,4’-diphenylsulfonamidostilbene-2,2’-disulfonate]	> 50000		
O=S(=O)(O)c1ccc2c(N=Nc3cccc4ccccc34)c(O)c(S(=O)(=O)O)cc2c1 [Bordeau R]		6500	
O=S(=O)(O)c1cc(S(=O)(=O)O)c2c(N=Nc3ccc(N=Nc4ccccc4)cc3)c(O)ccc2c1 [Brilliant Crocein MOO]		7700	
O=S(=O)([O-])c1cc(N=Nc2ccc(O)cc2)ccc1/C=C/c1ccc(N=Nc2ccc(O)cc2)cc1S(=O)(=O)[O-].[Na+].[Na+] [Brilliant Yellow]	44 ± 6	44 ± 7	Inhibition of vesicular glutamate uptake (VGLUT [1]; at 0.3 μM): 80%; Effect on vesicular GABA uptake [2]: affected neither; Ki (VGLUT [3]): 12 nM and 12.5 nM; Glutamate uptake [4]: 279,032 dpm; %Control [4]: 112%; Effect on synaptosomal glutamate uptake ([4]; concentrations up to 50 μM): affected neither
CCOc1ccc(N=Nc2ccc(/C=C/c3ccc(N=Nc4ccc(OCC)cc4)cc3S(=O)(=O)O)c(S(=O)(=O)O)c2)cc1 [Chrysophenine]	266 ± 70		
COc1cc(N=Nc2c(C)cc(C)cc2S(=O)(=O)[O-])c(C)cc1N=Nc1c(S(=O)(=O)[O-])cc2cc(Nc3ccccc3)ccc2c1O.[Na+].[Na+] [Direct Violet 51]		148 ± 31	Glutamate uptake [4]: 258,020 dpm; %Control [4]: 104%
O=C([O-])C1=NN(c2ccc(S(=O)(=O)[O-])cc2)C(=O)C1N=Nc1ccc(S(=O)(=O)[O-])cc1.[Na+].[Na+].[Na+] (centres unmarked) [Tartrazine]		> 50000	Inhibitory activity on vesicular glutamate uptake (VGLUT [1]): rather inactive
Cc1cc(-c2ccc(/N=N/c3c(S(=O)(=O)O)cc4cc(S(=O)(=O)O)cc(N)c4c3O)c(C)c2)ccc1/N=N/c1c(S(=O)(=O)O)cc2cc(S(=O)(=O)O)cc(N)c2c1O [Trypan Blue]			IC50 (VGLUT [5]; [26]): 49 nM; Ki (VGLUT [5]): ~50 nM
Nitrazine Yellow		4400	
Sulforhodamine		> 50000	Inhibitory activity on vesicular glutamate uptake (VGLUT [1]): rather inactive
